Assay outcomes from PubChem BioAssay.
GSH bead fluor: compound fluorescence on glutathione beads, profiling panel, artefact control, biophysical, 488/530 nm, flow cytometry | GSH beads flow cytometry, compound fluorescence 488/530 nm; active compounds read high | fluorescence (KMESF) at 10 µM | 190,000 tested, 0.25% active | AID 1776, 2009; in the data active = fluorescence above about 89;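 note: glutathione beads carrying GST-tagged Bcl family fusion proteins plus one bare bead set; values are compound well signal with DMSO vehicle wells as background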
Lmaj promast: Leishmania major promastigote growth inhibition, primary screen; AID 1063, 2008; inhibition, % at 10 µM; Leishmania major promastigotes, resazurin fluorescence viability; 200,000 tested, 9% active;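 note: promastigotes grown with compound for 44 hours at 28 °C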
Avidin fluor: green autofluorescence of compounds with avidin beads – biophysical, 488/530 nm, flow cytometry, artefact control, profiling panel. compound fluorescence 488/530 nm; active compounds read high. fluorescence (KMESF) at 10 µM. 220,000 tested, 0.38% active. AID 1775, 2009; in the data active = fluorescence above about 47
ABCG2 inh: ABCG2 efflux pump inhibitors, primary screen, multiplex with ABCB1, IgMXP3 cells, flow cytometry. 190,000 tested, 0.1% active. inhibition, % at 6.6 µM. Broad substrate specificity ATP-binding cassette transporter ABCG2 (Homo sapiens), Q9UNQ0. JC-1 efflux;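 active = inhibition above 80%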;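 note: 0% = DMSO and 100% = nicardipine control wells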
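Assay system – ABCG2 IgMXP3 and barcoded ABCB1 CCRF-Adr cell mix · Input – 3 million cells/mL in well · Reagent – JC-1 fluorescent substrate · Compound – single test compound dose, 6.6 µM final · Timing – 10 min exposure at 25 °C with rotation, no wash · Detection – flow cytometry of retained JC-1 fluorescence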
ABCB1 inh: ABCB1 efflux pump inhibitors, primary screen, cell-based, multiplex, flow cytometry, ABCG2 counter-screen; CCRF-Adr cells, JC-1 efflux; inhibition, % at 6.6 µM; 190,000 tested, 0.067% active; AID 1326, 2008; in the data active = inhibition above about 40%;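 note: 0% = vehicle and 100% = reference inhibitor; higher value means more JC-1 retained so stronger ABCB1 efflux block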
Target sequence (P08183 whole entry, looked up): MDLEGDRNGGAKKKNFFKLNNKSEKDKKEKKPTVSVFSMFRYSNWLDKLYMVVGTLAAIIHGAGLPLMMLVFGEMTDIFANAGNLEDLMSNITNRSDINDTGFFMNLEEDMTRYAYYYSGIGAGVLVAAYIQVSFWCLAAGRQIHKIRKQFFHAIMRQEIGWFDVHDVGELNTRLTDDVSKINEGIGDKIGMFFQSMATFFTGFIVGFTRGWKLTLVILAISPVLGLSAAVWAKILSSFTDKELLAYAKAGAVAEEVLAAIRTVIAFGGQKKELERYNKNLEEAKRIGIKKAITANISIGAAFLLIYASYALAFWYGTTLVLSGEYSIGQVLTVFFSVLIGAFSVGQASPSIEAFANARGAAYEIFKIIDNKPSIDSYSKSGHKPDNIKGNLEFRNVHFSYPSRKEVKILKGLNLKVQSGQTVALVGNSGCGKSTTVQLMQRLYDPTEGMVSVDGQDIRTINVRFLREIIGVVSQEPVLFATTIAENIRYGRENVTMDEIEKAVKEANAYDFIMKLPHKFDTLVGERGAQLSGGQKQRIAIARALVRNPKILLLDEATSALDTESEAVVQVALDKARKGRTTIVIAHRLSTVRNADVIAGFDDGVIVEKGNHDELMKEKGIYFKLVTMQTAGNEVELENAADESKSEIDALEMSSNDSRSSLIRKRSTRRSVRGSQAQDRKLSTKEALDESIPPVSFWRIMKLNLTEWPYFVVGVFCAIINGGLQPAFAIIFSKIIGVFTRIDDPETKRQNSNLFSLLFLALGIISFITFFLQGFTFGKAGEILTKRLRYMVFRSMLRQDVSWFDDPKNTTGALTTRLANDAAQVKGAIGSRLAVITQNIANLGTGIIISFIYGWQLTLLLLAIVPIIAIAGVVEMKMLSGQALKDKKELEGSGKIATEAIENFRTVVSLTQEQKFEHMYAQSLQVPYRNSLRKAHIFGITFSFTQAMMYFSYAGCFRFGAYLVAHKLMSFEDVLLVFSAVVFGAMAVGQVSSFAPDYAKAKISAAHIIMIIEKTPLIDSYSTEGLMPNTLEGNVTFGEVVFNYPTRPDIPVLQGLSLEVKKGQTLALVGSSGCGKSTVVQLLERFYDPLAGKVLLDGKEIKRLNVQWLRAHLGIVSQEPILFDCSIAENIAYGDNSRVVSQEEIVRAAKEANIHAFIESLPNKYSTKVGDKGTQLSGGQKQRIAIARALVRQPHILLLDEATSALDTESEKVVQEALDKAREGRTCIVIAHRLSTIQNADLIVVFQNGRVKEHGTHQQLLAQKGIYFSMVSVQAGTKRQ
PKD1 kinase inh: inhibitors of human PKD1 kinase, biochemical, fluorescence polarization; Serine/threonine-protein kinase D1 (Homo sapiens), Q15139; PKD1 kinase fluorescence polarization assay; inhibition, % (test concentration not listed); 200,000 tested, 0.056% active
* hit, by the source's call; . = no result shown. This is one part of a sample in which hits are shown more often than they occur. Cut-off read from the data, not from the text of the source, unless noted: active = inhibition above about 50%; inactive = the rest.

SMILES	GSH bead fluor	Lmaj promast	Avidin fluor	ABCG2 inh	ABCB1 inh	PKD1 kinase inh
COc1cc(C(=O)c2c(C)c(CCC#N)n3ccccc23)cc(OC)c1OC	15	13.5	9	10.1	1.8	-4.0
COC(=O)c1ccc2c(=O)n(CC3CCCO3)c(SCC(=O)Nc3ccc(OC)cc3OC)nc2c1 (stereo not given)	.	.	7	.	.	.
COc1ccccc1-c1c(C)oc2cc(OCC(=O)OCc3ccccc3)ccc2c1=O	9	87.1*	7	.	.	-8.5
CN(C)c1ccc(/C=C/c2ccc3ccccc3[n+]2C)cc1	9	100.4*	22	1.4	-0.4	-3.3
COc1ccc(NC(=O)CSc2nnc(Cc3cccs3)n2-c2ccc(C)cc2)cc1	13	97.6*	10	4.4	1.0	-2.4
COc1cccc(C(=O)OCCN2CCOCC2)c1	11	-3.7	13	0.1	0.2	3.6
c1ccc(N2CCN(Cc3nnnn3C3CCCCC3)CC2)cc1	37	-0.8	10	-0.3	0.7	-6.7
C/C(CCC(C)C)=N\NC(=S)Nc1cc(S(=O)(=O)N2CCOCC2)ccc1N1CCOCC1	18	27.4	9	2.5	0.7	-3.6
CCCC(O)(CCN1CCCCC1)c1ccc(OCC)cc1 (stereo not given)	24	77.5*	6	3.1	0.4	-9.7
O=C(Cn1cc([N+](=O)[O-])cn1)NCCc1nc2ccccc2[nH]1	10	2.9	32	4.0	0.6	1.3
COc1ccc(/C=C2\CCc3ccccc3C2=O)cc1OC	13	51.4*	40	3.5	0.7	-4.1
O=C(Nc1cccc2oc(=O)ccc12)c1ccc([N+](=O)[O-])cc1[N+](=O)[O-]	9	97.5*	4	0.0	0.0	4.6
Cc1oc2c(c1C(=O)c1ccc(Cl)cc1)C(=O)C(=O)c1ccccc1-2	29	100.5*	13	18.5	2.4	-2.6
CCc1nnc(NC(=O)COc2ccc(N(C)S(=O)(=O)c3ccc(C)cc3)cc2)s1	14	-7.9	9	9.8	0.9	-2.1
CCN(CC)CCNc1nc2c(c(=O)[nH]c(=O)n2C)n1CC(O)COc1ccc(Cl)cc1Cl (stereo not given)	5	91.6*	7	3.4	0.3	-9.2
Oc1c(Cl)cc(Cl)cc1C=Nc1cc(C(F)(F)F)ccc1N1CCc2ccccc2C1	.	.	3	.	.	.
CCCCSCc1ccc(C(=O)O)o1	131*	-5.2	5	3.6	0.4	5.0
COc1ccc2nc3c(cc2c1)c(NC(=O)c1cccs1)nn3CC(C)C	14	83.7*	19	-0.1	0.3	-4.3
COc1ccc([N+](=O)[O-])cc1NC(=O)c1cc(C)c(C)o1	11	-2.9	9	1.8	0.5	-3.8
CCc1nnc(NC(=O)/C=C/c2cccs2)s1	9	7.3	9	17.3	0.2	1.1
CC(/C=N/Nc1nc(C)cc(C)n1)=C\c1ccc(C(C)C)cc1	25	0.4	5	11.7	1.2	-6.3
CC(C)=CCCC(C)CN1CCC(N2CCC(C(=O)NC(C)C)CC2)CC1 (stereo not given)	18	83.5*	1	5.3	0.7	13.2
CN1CC=C2C(C#N)=C(N)C(C#N)(C#N)[C@H](c3cccc(Cl)c3)C2C1 (stereo not given in full)	14	8.6	36	1.5	0.8	-0.7
CCSc1nnc(N2C(=O)CC(c3ccsc3)C3=C2CC(C)(C)CC3=O)s1 (stereo not given)	21	67.3*	5	6.7	2.2	-12.2
O=C(NCCNC(=O)C1CC2CCC1C2)C1CC2CCC1C2 (stereo not given)	36	-3.5	229*	15.4	0.8	-3.4
SMILES	GSH bead fluor	Lmaj promast	Avidin fluor	ABCG2 inh	ABCB1 inh	PKD1 kinase inh
COc1ccccc1NC(=O)CN1CCN(c2ccccc2OC)CC1	18	4.3	10	7.7	1.1	3.4
COc1ccccc1-c1nnc(Nc2nc3c(OC)cccc3s2)o1	14	97.9*	34	-1.2	-0.5	0.0
CCn1cc(C(=O)NCCCN2CC(C)CC(C)C2)c(=O)c2cc(S(=O)(=O)N(C)C)ccc21 (stereo not given)	15	-5.0	5	-1.9	-0.1	-7.8
S=C(Nc1ccc(Br)cc1)N1CCn2cccc2C1c1cccnc1 (stereo not given)	11	96.1*	23	2.2	1.0	-1.5
O=C(Nc1ccc2ccccc2c1)N1CCCN(CCOc2ccccc2)CC1	.	.	6	.	.	.
CCOc1ccccc1N1CCN(Cc2cccc(OC)c2O)CC1	33	18.0	16	1.1	1.2	-7.2
COc1ccc(CN(C(=O)/C=C/C(=O)c2ccc(OC)cc2O)C(C(=O)NC2CCCCC2)c2ccncc2)cc1 (stereo not given)	7	78.4*	3	6.6	12.2	-0.5
CSC(=CC(=O)c1ccc(F)cc1)SC	.	.	3	.	.	.
CCOC(=O)c1c(NC(=O)C2COc3ccccc3O2)sc2c1CCN(Cc1ccccc1)C2 (stereo not given)	16	57.8*	18	13.6	1.6	-3.9
O=C(NCc1cccs1)c1ccc([N+](=O)[O-])cc1Cl	11	-3.4	12	11.0	0.8	-6.8
Cc1ccc2c(C(=O)CCl)c(C)[nH]c2c1	.	.	9	.	.	.
CCn1ccnc1CN(C)Cc1cn(-c2ccc(C)cc2)nc1-c1ccc(F)cc1	15	100.0*	11	3.6	2.3	3.1
O=C(Cn1c(=O)oc2cc(S(=O)(=O)N3CCOCC3)ccc21)N1CCc2ccccc2C1	17	-2.9	3	-0.5	0.1	-0.4
S=C(NCCN1CCOCC1)Nc1ccccc1Cl	14	0.4	7	-4.6	-0.7	10.1
CC(=O)Nc1ccc(-c2csc(NC(=O)CCCc3cccs3)n2)cc1	5	75.4*	14	1.3	0.5	-14.4
Cc1nc(N2CCOCC2)c(C#N)c(C)c1Br	260*	-2.3	7	-0.1	-0.1	-5.5
CC(=O)N1CCN(CC(=O)Nc2cc(S(=O)(=O)N3CCOCC3)ccc2C)CC1	14	-11.0	11	1.3	1.4	-5.2
CC(=O)c1csc(COc2ccc(Cl)cc2)n1	.	.	6	.	.	.
